Calls of active or inactive are those of the source.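 Rule for the calls: active = compounds whose fitted caspase activation midpoint falls no more than tenfold above the top tested dose; inconclusive = flat fit with activity between 30 and 70 percent, or failed fit; inactive = the rest.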
Each compound was assayed on MEF Flag-A1-IRES-BIM, caspase-Glo luminescence, 3 h (assay: caspase activation in A1/BIM-primed MEFs, dose response, A1 (Bcl2A1) inhibitor project, cell-based, alternate construct, luminescence (AID 449757)).
Method in brief: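 Assay system: mouse embryonic fibroblasts primed via Flag-A1-IRES-BIM expression construct; quantity: 2500 cells per well, seeded one day before compound; medium: RPMI-1640 growth medium with 10% FBS; doses: 100 nL compound added per well by pin transfer; timing: 3-h compound at 37 °C, 30-min cooling, 1-h reagent at RT; measured by: CaspaseGlo luminescence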

Row | SMILES | AC50
1 | CN(c1ccccc1)c1ccc(/C=C/[N+](=O)[O-])cc1 | 10.2 µM
2 | O=C(/C=C/c1ccc(F)cc1)NC(=S)Nc1ccccc1C(=O)NC1CCCCC1 | > 35 µM (inactive)
3 | C=C1/C=C(\C)[C@](C)(O)C[C@H](O)CC(=O)[C@H](O)[C@@H](O)[C@H](C)C[C@H](C)OC(=O)/C(C)=C/CC/C=C/[C@@H]2O[C@H]2C[C@H](C)C1 | > 35 µM (inactive)
4 | CC(C)N=c1scc(-c2ccco2)n1/N=C/c1ccc(O)c(O)c1 | > 35 µM (inactive)
5 | O=C(N/C=N/OCc1ccc(Cl)cc1Cl)NOCc1ncc(C(F)(F)F)cc1Cl | > 35 µM (inactive)
6 | Cc1ccc(Sc2c([N+](=O)[O-])c(=O)n(C)c3ccccc23)cc1 | > 35 µM (inactive)
7 | Cc1ccc2nc(N(CCCN(C)C)C(=O)c3ccc(S(=O)(=O)N4CCc5ccccc5C4)cc3)sc2c1 | > 35 µM (inactive)
8 | O=C(Nc1ccc(Cl)cc1Cl)c1cccc(N2C(=O)C=CC2=O)c1 | 19.1 µM
9 | COC(=O)c1ccc2c(=O)n(Cc3ccc4c(c3)OCO4)c(=S)[nH]c2c1 | > 35 µM (inactive)
10 | COc1cc(/C=C(/C#N)c2nc3ccccc3[nH]2)ccc1OCC(=O)Nc1ccccc1C | 6.32 µM
11 | O=C(N=Nc1c(O)[nH]c2ccc([N+](=O)[O-])cc12)c1cc(-c2ccccc2Cl)nc2ccccc12 | > 35 µM (inactive)
12 | Cc1ccc(NC(=O)c2cc(N3C(=O)C=CC3=O)ccc2N2CCOCC2)cc1Cl | 15.8 µM

Source: PubChem BioAssay AID449757 (Broad Institute, 2010)
